Assay results published in the EternaBench riboswitch data.

System: MS2 coat protein
Experiment: apparent Kd, MS2 coat protein; higher = weaker binding; RNA-MaP array; FMN 200 µM where present
In short: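 Binding was read on Illumina sequencing-chip clusters where stalled E. coli RNA polymerase had transcribed each design. A titration of SNAP-549-labelled MS2 coat protein began at 0.7 or 1.5 nM and doubled to 3 µM, once without ligand and once with constant ligand, in 100 mM Tris-HCl pH 7.5, 80 mM KCl, 4 mM MgCl2, BSA, DTT, yeast tRNA and Tween-20. The apparent Kd is the median of filtered per-cluster binding-curve fits, based on green signal normalised to red-channel RNA signal and control-cluster median Fmax.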

[1] = designed as: OFF switch for flavin mononucleotide, no ligand
[2] = ligand present: flavin mononucleotide, designed as: OFF switch for flavin mononucleotide
[3] = designed as: ON switch for flavin mononucleotide, no ligand
[4] = ligand present: flavin mononucleotide, designed as: ON switch for flavin mononucleotide

Row | Sequence | apparent Kd [1] [nM] | apparent Kd [2] [nM] | apparent Kd [3] [nM] | apparent Kd [4] [nM]
1 | AUCUUUAAGAUAGGAUAUAGUAUGAUGGUUUAAUUAGAAGGAUCUCACAUGAGGAUCACCCAUGUAAUAGGAUUACCCAUGUAU | 46.1 | 31.7 |  | 
2 | UCCGCUCGAGGAUAUACAUGAGGAUCACCCAUGUUUCCCUGUUGUUUGGCCUCAGGAUGUAGAAGGCGACGCUA | 18.3 | 23.6 |  | 
3 | GCAGACGUGGUGAGGAUAUGCUCUACCUCGGUAGAGCAGAAGGCACAUGAGGAUCACCCAUGUGGCUCCUCAUU | 15.9 | 21 |  | 
4 | AGCUGGUGACAGCAUCCAUCCUGACAUGAGGAUCACCCAUGUAGAAGGCUGUACGGUUACCGUACAGAGGAUAUACAAUGAUGG | 10.1 | 22.3 |  | 
5 | ACUUCACAUGAGGAUCACCCAUGUCAGGCCGGACUAGGAUAUUAUCAUGCAGCGUGACCGUGAGAAGGAGUUGGAU |  |  | 110 | 114
6 | UAUAUGUGAGGAUAUCAGGUGUGCUAGCGAACUGGUACAUCUGAGAAGGCACAUGAGGAUCACCCAUGUAUCUU | 27.7 | 105 |  | 
7 | GGACGAAGUGUGAGGAUAUGCUGGUCCUUGGAUCAGCAGAAGGCACAUGAGGAUCACCCAUGUGGUAAACGUCC | 114 | 746 |  | 
8 | AGAUGUACAGCGAUAUGAUCGAGAGAUCAUGUCGCUGAAUUUAGAAGGACAUGAGGAUCACCCAUGUAGGAUAUGGGUGUAAUA |  |  | 80.8 | 72.8
9 | AGAUCACAUGAGGAUCACCCAUGUGAGGAUAUGAUACUAUGUACUUCGGUACAUAGUAUCAGAAGGCGCGUGAA | 29.8 | 42.2 |  | 
10 | CGUUCACAUGAGGAUCACCCAUGUCAGAUUUGGUCAGGAUAUGGUCGGCAUCCGCUAUUGCCAGAAGGGACUGUUG |  |  | 55.3 | 36.3
11 | AUAAUCACAUGAGGAUCACCCAUGUACCGAGCUAAAGCUACAUAGGAUAUGACAAGUAUAGCUUGUCAGAAGGGUGAGUCUCGC |  |  | 46.3 | 67.1
12 | UGAAAUCAUGUAGGAUAUGCAUGGCGAAGCUACGCAGAAGGACAUGAGGAUCACCCAUGUGCUAGCUACCGAGUUCGGUGGCAA | 103 | 215 |  | 
13 | UGUGCGUUGAUCUUCGAUCGGUGUACAUGAGGAUCACCCAUGUAGGAUAUUCAAAGACGCAGAUAGGAGAAGGACAUCGGUUUU | 18 | 19.8 |  | 
14 | CGUCCACAUGAGGAUCACCCAUGUCAGGAUAUACAAAUGCCAGGUCGCGGGCCAGGCGGUAGAAGGGACGUGGC | 23.1 | 18.6 |  | 
15 | UGGCGACAUGAGGAUCACCCAUGUAUUUCCAGUUAAGGAUAUAGGUGCUAGCAACGGCAGCUAGAAGGUGAGAUAA |  |  | 42 | 58
16 | UUGUUCUGAGGAUAUACAUGAGGAUCACCCAUGUGUUUCUGCUUGGUGUCUUGCGUUUGUAGAAGGCUGUUCUC | 26.5 | 28 |  | 
17 | AGAAAGGCAGGAUAUACAUGAGGAUCACCCAUGUUAAGAAAGUGCGAAAGCACAAGAAGUAGAAGGGCCAAGAA | 23 | 21.6 |  | 
18 | GGAUAGGACAGAGGAUAUACGUGCUAGAGAUACUUGCAAAAUUUCCUCACAUGAGGAUCACCCAUGUAGAAGGCUGUCCUAUCG | 56 | 489 |  | 
19 | UUAUUUCCUCAUGUACAUGAGGAACAUGAGGAUCACCCAUGUAGAAGGAUUUCAAUAAAAUUAAAAUAGGAUAUACAUAUAUUU | 68.3 | 81.6 |  | 
20 | UCGAAAAUGCAAGGAUAUCAAUUAUAGCUAAAUUAGACAUGAGGAUCACCCAUGUAAAUAUGGAGUGAGAAGGUGCAAUAAUUU |  |  | 453 | 174
21 | AGAGCCUCGUGAGGAUAUACAUGAGGAUCACCCAUGUAAAUGGAAGAACGGAGGAAACUCCGAAUGUAGAAGGCACGAGGCUCA | 149 | 1240 |  | 
22 | UCAUUUAUUACAGGAUAUGUUAGUAUACAGUUGUUUGGUUAUUACUUAUUAACAGAAGGGUAGAACAUGAGGAUCACCCAUGUA |  |  | 80.4 | 40.7
23 | GAUCAGCUUGUGAGGAUAUCCGGGCAUAAAGGCUAGGAGAAGGUACAUGAGGAUCACCCAUGUAGAGUCCUGGG | 47.9 | 58.9 |  | 
24 | CUUUUGUGAGGAUAUUCGUAGUAGGUAAAUAAAACUAUUACGGAGAAGGCACAUGAGGAUCACCCAUGUUCCUU | 18.1 | 54.2 |  | 

Row | Sequence | apparent Kd [1] [nM] | apparent Kd [2] [nM] | apparent Kd [3] [nM] | apparent Kd [4] [nM]
25 | AAUUAUUUGUAGAAGGAAGGAGAUUUUGUAUUCUUAGGAUAUACUAUUACAUGAGGAUCACCCAUGUUUGUUGGGUUGCAAUGU | 315 | 323 |  | 
26 | UGAGAUGUAGUAGGAUAUCAGGUUACAUGAGGAUCACCCAUGUUAGAUUGGUGGAUAGAUGUUGAUGAGAAGGACUUUUGAGUG | 66.7 | 116 |  | 
27 | ACAUUUAAUACAGGAUAUGUUAGUAUACAGUAGAUUGGUUAUUACACAACAACAGAAGGGUAGAACAUGAGGAUCACCCAUGUA |  |  | 85.1 | 55.3
28 | CUUUUGUGAGGAUAUCAGUAGUAAAAAAAUAAUAUUACUACUGAGAAGGCACAUGAGGAUCACCCAUGUUCCUC | 36 | 276 |  | 
29 | GUACUGAAGCUUUGCUUUAGUCGUACAUGAGGAUCACCCAUGUAGGAUAUGGUAGGCUAUGCUUACUAGAAGGAUAGAGUGAUC | 88.8 | 46.4 |  | 
30 | AGUCGGAGCAGAGGAUAUACAUGAGGAUCACCCAUGUAAUAAAGUGAAGCCUGGAAGCAGGCAAUGUAGAAGGCUGCUCCGACA | 11.1 | 81.8 |  | 
31 | CCGGAAAGGGAGGAUAUAGGAGUCGAUAGACACCUAGAAGGCCUGACAUGAGGAUCACCCAUGUGUCCUACCGG | 15 | 25 |  | 
32 | AGAUUCAUGGCCCGUUCGGGCUCACAUGAGGAUCACCCAUGUGAGGAUAUGAUAUACCUGAUUUAUCAGAAGGCGCAUGCGAAA | 7.22 | 10.3 |  | 
33 | GUUUGUUAUUAGAAGGUGCCAGCGAGAGCUGCACAUGAGGAUCACCCAUGUUGUCGGUGACGACGCAAGGAUAUGGUGGUGGAU |  |  | 715 | 169
34 | CCAGCCGUUCAAGGAUAUGACAUGAGGAUCACCCAUGUGAAGUCGAACAUUGAUGCACACCUUAGUCAGAAGGUGGAUGGGUCU | 30.9 | 96.5 |  | 
35 | AUUAUAUAGACAGGAUAUUGAUUAUUAUUUUAACAUGAGGAUCACCCAUGUAGCCUUAUGUAUAGCAAGAAGGGUCAUUUAUUA | 135 | 206 |  | 
36 | GUGGCAUGAGGAUAUCGAGGUUAGUACAUGAGGAUCACCCAUGUUAUCCAGGUGUCGGUUCGAGAAGGCAUGGCAC | 326 | 302 |  | 
37 | UGUGCGUAUGUGAGGAUAUGCUGGUCCUUGGAUCAGCAGAAGGCACAUGAGGAUCACCCAUGUGGUGUCGUACU | 296 | 25.7 |  | 
38 | GCGUUACAUGAGGAUCACCCAUGUGAGGAUAUGGUGCGGUAGUGUCCUGUCGCGUACUCCAGAAGGCGCGGGUG | 137 | 240 |  | 
39 | UAAAGUUAAGGAGGAUAUUACAUGAGGAUCACCCAUGUAAUGGGCUCGGUGUAAGAAGGCCUUGAGUCGAAGUUUCGGAUAAGG | 9.05 | 18.6 |  | 
40 | UAAGUAAGUGCAGGAUAUUUAAGAAGAACAUGAGGAUCACCCAUGUGAGGAUCACCCAUGUAAAAGGAGAAGGGCAGAGUAUGA | 960 | 1220 |  | 
41 | GGACUUCCUGAGGAUAUUGUAUCACCUGAUUGAUAAGAAGGCAGAACAUGAGGAUCACCCAUGUGGGUACUCGG | 136 | 125 |  | 
42 | UGCUGUGUCAGAGGAUAUACGUCAAUAAUCCAUUGCAAAUAGCGAUGGACAUGAGGAUCACCCAUGUAGAAGGCUGUCACAGCA | 58.3 | 242 |  | 
43 | GCUGGUCGAGGAUAUACGUGACGUGCUUCGGCACGAGGUCUACAUGAGGAUCACCCAUGUAGAAGGCGACCAGC | 14.5 | 52.7 |  | 
44 | AAGCACAGAGGAUAUACAUGGGUAAAAAAAAAAAAAAAAAAACAUGAGGAUCACCCAUGUAGAAGGCUGUGCAA | 81.6 | 67 |  | 
45 | GUAGCUAUCGGAGGAUAUUCAAUAUACAUGAGGAUCACCCAUGUUAAAGUGGGAGAAGGCCGAUAGCUACAAGAGCGAAAGCUC |  |  | 13.6 | 6
46 | GAGAAGAGGGAAGGAUAUACAUGAGGAUCACCCAUGUAGAUAGGUUUAAUAGGUUGUUGUUGUUUGUAGAAGGUCCGGUUUGUU | 18 | 16.8 |  | 
47 | GCCCGACAUGAGGAUCACCCAUGUGGGAAACCGCGAGGAUAUCCGGGCCCGAAAGGGCCCGGAGAAGGCGCCGGGC |  |  | 12.5 | 10.9
48 | GCACAACAUGAGGAUCACCCAUGUCUCACAAACCAAGGAUAUGGGCCCGGCCAGGCCGGAUCAGAAGGUGGAAAAU |  |  | 312 | 143
